Data set [1] has as its system THP-1. Kind of data set: Cytotoxicity against human THP1 cells assessed as cell viability at 30 uM after 24 hrs by MTS assay. Particulars: thp-1, 24 h. It counts as cell-based. The method in brief: (§1)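 MTS viability: cells at 50 000/well were preincubated 1 h, then serial half-dilutions of test agent were added. After 24 h incubation, MTS reagent was added for 1 h and absorbance read at 492 nm.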
For orientation: Formazan colour is commonly taken as a measure of viable cells.

Data set [2] relates to RAW264.7. The experiment in a line: Antiinflammatory activity in mouse RAW264.7 cells assessed as inhibition of LPS-induced NO production at 3 to 30 uM incubated for 1 hr prior to LPS-challenge measured after 24 hrs by Greiss assay. It counts as functional, cell-based. The method in brief: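 RAW264.7 macrophages (100 000/well) in DMEM preincubated 1 h with test agent at 3 or 30 μM. Stimulated with LPS 1 μg/mL final for 24 h at 37 °C, 5% CO2. Supernatant nitrite measured by Griess reaction (sulfanilic acid and N-naphthylethylenediamine in 5% HCl, 10 min at 37 °C). A540 read against a sodium nitrite standard curve; n = 8.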

The nature of data set [3]: Cytotoxicity against human NHEK cells assessed as cell viability at 30 uM after 24 hrs by MTS assay. It counts as cell-based. A digest of the protocol: as §1
The test system of data set [4] is RAW264.7. The experiment in a line: Cytotoxicity against mouse RAW264.7 cells assessed as cell viability at <60 uM after 24 hrs by MTS assay. Particulars: raw264.7, 24 h. It counts as cell-based. A digest of the protocol: as §1
Data set [5] deals with Mus musculus. Kind of data set: Antiinflammatory activity in Balb/C mouse ear edema model assessed as reduction of TPA-induced IL-1beta production at 0.9 umol/ear by ELISA relative to control. It counts as functional. Set-up: scale not given: the % may be the effect or the level left. A digest of the protocol: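 Acute TPA ear model in male Balb/C mice, killed 6 h after treatment (0.9 μmol/ear topical). 5 mm ear punches were homogenized in 50 mM Tris-HCl pH 7.4/1 mM EDTA with protease inhibitors, then held 15 min on ice with 1% Triton X-100. Spun at 9500g, 4 °C; supernatant assayed by ELISA. Basal untreated-ear levels were subtracted.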
(In general: In an ELISA, binding on a coated surface is turned into a signal by an enzyme label.)

For data set [6], the system named is THP-1. The experiment in a line: Antiinflammatory activity in human THP1 cells assessed as inhibition of TPA/ionomycin-induced extracellular IL-1beta level at 30 uM incubated 1 hr prior to TPA/ionomycin challenge measured after 24 hrs by ELISA. Type of data set: functional. The method in brief:
(§2)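 THP-1 monocytes (100 000/well) in RPMI-1640 preincubated 1 h with test agent, ethanol ≤0.05%. Stimulated with TPA 40 ng/mL/ionomycin 1 μM (final) for 24 h at 37 °C, 5% CO2. Supernatant kept for extracellular cytokines. Washed cells were lysed in ice-cold RIPA with protease inhibitors for intracellular IL-1β and pro-IL-1β. ELISA read-out; n = 6.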

The test system of data set [7] is Mus musculus. The experiment in a line: Antiinflammatory activity in Balb/C chronic mouse ear edema model assessed as reduction in TPA-induced redness in ears at 0.9 umol/ear administered topically, bid from day 7 to day 10 measured every day during compound administration relative to control. It counts as functional, organism-based.
Data set [8] has as its system neonatal human epidermal keratinocytes (Homo sapiens). The experiment in a line: Antiinflammatory activity in human NHEK cells assessed as inhibition of TPA/ionomycin-induced extracellular TNF-alpha production at 3 uM incubated for 1 hr prior to TPA/ionomycin challenge measured after 24 hrs by ELISA.
The test system is the same in data set [9]. Kind of data set: Antiinflammatory activity in human NHEK cells assessed as inhibition of TPA/ionomycin-induced IL-8 production at 0.3 to 30 uM incubated for 1 hr prior to TPA/ionomycin challenge measured after 6 to 24 hrs by ELISA.
Data set [10] deals with Mus musculus. The experiment in a line: Antiinflammatory activity in Balb/C chronic mouse ear edema model assessed as reduction in influx of neutrophils at 0.9 umol/ear administered topically, bid from day 7 to day 10 measured every day during compound administration relative to control. It counts as functional, organism-based. The method in brief: (§3)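 Chronic TPA ear model in male Balb/C mice: topical dosing at 0.9 μmol/ear in ethanol, twice daily days 7–9 and once on day 10, then euthanasia. 5 mm ear punches were homogenized in 80 mM PBS pH 5.4 with 0.5% HTAB and centrifuged. Supernatant in duplicate was reacted with H2O2 and 18.4 mM tetramethylbenzidine for 3 min at 37 °C. Stopped with sodium acetate pH 3.0; A600 read as neutrophil marker.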

Data set [11] has as its system THP-1. The experiment in a line: Antiinflammatory activity in human THP1 cells assessed as inhibition of TPA/ionomycin-induced intracellular proIL-1beta level at 30 uM incubated 1 hr prior to TPA/ionomycin challenge measured after 24 hrs by ELISA. It counts as functional. A digest of the protocol: as §2
Data set [12] relates to neonatal human epidermal keratinocytes (Homo sapiens). Kind of data set: Antiinflammatory activity in human NHEK cells assessed as inhibition of TPA/ionomycin-induced extracellular TNF-alpha production at 30 uM incubated for 1 hr prior to TPA/ionomycin challenge measured after 6 to 24 hrs by ELISA.
Data set [13] concerns Mus musculus. Kind of data set: Antiinflammatory activity in Balb/C chronic mouse ear edema model assessed as reduction in TPA-induced flaky appearance in ears at 0.9 umol/ear administered topically, bid from day 7 to day 10 measured every day during compound administration relative to control. It counts as functional, organism-based.
The subject of data set [14] is THP-1. Kind of data set: Cytotoxicity against human THP1 cells assessed as cell viability at <60 uM after 24 hrs by MTS assay. It counts as cell-based. Particulars: thp-1, 24 h. The method in brief: as §1
Data set [15] has as its system THP-1. The experiment in a line: Antiinflammatory activity in human THP1 cells assessed as inhibition of TPA/ionomycin-induced intracellular IL-1beta level at 30 uM incubated 1 hr prior to TPA/ionomycin challenge measured after 24 hrs by ELISA. It counts as functional. The method in brief:
as §2

For data set [16], the system named is Mus musculus. Kind of data set: Antiinflammatory activity in Balb/C chronic mouse ear edema model assessed as reduction in TPA-induced myeloperoxidase accumulation at 0.9 umol/ear administered topically, bid from day 7 to day 10 measured every day during compound administration relative to control. It counts as functional. Set-up: scale not given: the % may be the effect or the level left. The method in brief:
as §3

In data set [17] the test system is Mus musculus. The experiment in a line: Antiinflammatory activity in Balb/C chronic mouse ear edema model assessed as reduction in TPA-induced edema at 0.9 umol/ear administered topically, bid from day 7 to day 10 measured every day during compound administration relative to control. It counts as functional. Set-up: scale not given: the % may be the effect or the level left. The method in brief:
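Male Balb/C mice, 7–9 weeks old, acclimated at least 4 days. 20 μL TPA (125 μg/mL) was applied to inner and outer surfaces of both ears on alternate days from day 0. Test agent at 0.9 μmol/ear in 20 μL ethanol was applied topically to both ears morning and afternoon on days 7–9, with one more dose on day 10 morning. Ear thickness was read with a digital micrometer on days 0–4 and 7–10; means ± SEM, n ≥ 6.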

The nature of data set [18]: Antiinflammatory activity in human NHEK cells assessed as inhibition of TPA/ionomycin-induced extracellular IL-6 production at 30 uM incubated for 1 hr prior to TPA/ionomycin challenge measured after 6 hrs by ELISA. It counts as functional. A digest of the protocol:
(§4)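 Primary neonatal keratinocytes (passage ≤3) seeded at 10 000/well for 18 h at 37 °C, 5% CO2, then given fresh medium. Preincubated 1 h with test agent, then stimulated with TPA 40 ng/mL/ionomycin 1 μM. Supernatants taken at 6 and 24 h, centrifuged and stored at −80 °C. Extracellular cytokines measured by ELISA; means ± SEM, n = 6.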

The nature of data set [19]: Antiinflammatory activity in human NHEK cells assessed as inhibition of TPA/ionomycin-induced extracellular TNF-alpha production at 3 uM incubated for 1 hr prior to TPA/ionomycin challenge measured after 6 hrs by ELISA. Type of data set: functional. The method in brief:
as §4

Data set [20] is described as follows: Cytotoxicity against human NHEK cells assessed as cell viability at <60 uM after 24 hrs by MTS assay. It counts as cell-based. The method in brief:
as §1

Data set [21] relates to Mus musculus. The experiment in a line: Antiinflammatory activity in Balb/C chronic mouse ear edema model assessed as reduction in TPA-induced scaling in ears at 0.9 umol/ear administered topically, bid from day 7 to day 10 measured every day during compound administration relative to control. Type of data set: functional, organism-based.
Data set [22] relates to neonatal human epidermal keratinocytes (Homo sapiens). The experiment in a line: Antiinflammatory activity in human NHEK cells assessed as inhibition of TPA/ionomycin-induced IL-1alpha production at 0.3 to 30 uM incubated for 1 hr prior to TPA/ionomycin challenge measured after 6 to 24 hrs by ELISA.
Data set [23] is described as follows: Antiinflammatory activity in human NHEK cells assessed as inhibition of TPA/ionomycin-induced extracellular IL-6 production at 30 uM incubated for 1 hr prior to TPA/ionomycin challenge measured after 24 hrs by ELISA. Type of data set: functional. A digest of the protocol: as §4
The subject of data set [24] is THP-1. The experiment in a line: Antiinflammatory activity in human THP1 cells assessed as inhibition of TPA/ionomycin-induced extracellular IL-1beta level at 3 uM incubated 1 hr prior to TPA/ionomycin challenge measured after 24 hrs by ELISA. Type of data set: functional. The method in brief: as §2
In data set [25] the test system is THP-1. Kind of data set: Antiinflammatory activity in human THP1 cells assessed as inhibition of TPA/ionomycin-induced TNF-alpha production at 30 uM incubated 1 hr prior to TPA/ionomycin challenge measured after 24 hrs by ELISA. Type of data set: functional. The method in brief:
as §2

Data set [26] deals with THP-1. Kind of data set: Antiinflammatory activity in human THP1 cells assessed as inhibition of TPA/ionomycin-induced intracellular IL-1beta level at 5 uM incubated 1 hr prior to TPA/ionomycin challenge measured after 24 hrs by ELISA. It counts as functional, cell-based. The method in brief: as §2
Data set [27] deals with THP-1. Kind of data set: Antiinflammatory activity in human THP1 cells assessed as inhibition of TPA/ionomycin-induced extracellular TNF-alpha production at 5 uM incubated 1 hr prior to TPA/ionomycin challenge measured after 24 hrs by ELISA. It counts as functional, cell-based. The method in brief:
as §2

Data set [28] has as its system THP-1. The experiment in a line: Antiinflammatory activity in human THP1 cells assessed as inhibition of TPA/ionomycin-induced extracellular IL-1beta level at 5 uM incubated 1 hr prior to TPA/ionomycin challenge measured after 24 hrs by ELISA. Type of data set: functional, cell-based. A digest of the protocol: as §2
The subject of data set [29] is THP-1. Kind of data set: Antiinflammatory activity in human THP1 cells assessed as inhibition of TPA/ionomycin-induced intracellular proIL-1beta level at 5 uM incubated 1 hr prior to TPA/ionomycin challenge measured after 24 hrs by ELISA. Type of data set: functional, cell-based. The method in brief:
as §2

What is called inhibition is the drop in the measured response relative to a control, in per cent.

Molecules are shown by their SMILES. The source made the active and inactive calls. No cut-off for these calls is given here.

As to `C[C@]1(CCc2ccoc2)[C@H](COC(=O)c2ccccc2)CC[C@@]2(C)C(C(=O)O)=C[C@H](O)C[C@H]12`, the Activity result is recorded as “Non-toxic” in the data set with THP-1 [1]; “Non-toxic” in data set [3]; “Non-toxic” in the data set with RAW264.7 [4]; 78% in the data set on Mus musculus [5]; “Non-toxic” in the data set on THP-1 [14]; 81.5% in the data set with Mus musculus [16]. The results for the Activity (in the data set on Mus musculus [17]; in data set [20]) were 41.1% and “Non-toxic”, respectively. In addition, the inhibition result (with RAW264.7 [2]; in data set [8]; in data set [9]; in data set [12]; in data set [22]) was “inactive” throughout. Further, the inhibition at 30 µM in the data set with THP-1 [6] is 26.3%; with THP-1 [11] it was 17%; in the data set with THP-1 [15], 15%; in data set [18], 33.2%; in data set [23], 41.5%; in the data set with THP-1 [25] it was 19.7%. The result in the data set with Mus musculus [7], in the data set with Mus musculus [10], in the data set on Mus musculus [13] and in the data set on Mus musculus [21] was Active. The inhibition at 3 µM in data set [19] was determined as 26.2%; with THP-1 [24], 18%.

Turning to `CCC(=O)OCC(=O)[C@@]1(OC(=O)CC)[C@@H](C)C[C@H]2[C@@H]3CCC4=CC(=O)C=C[C@]4(C)[C@@]3(F)[C@@H](O)C[C@@]21C` [BETAMETHASONE DIPROPIONATE], the figures for the Activity with Mus musculus [16] and with Mus musculus [17] were 90% and 54.2%, respectively.

`Cc1ccc(S(=O)(=O)/C=C/C#N)cc1`: the inhibition entry in the data set with THP-1 [26], with THP-1 [27], with THP-1 [28] and in the data set on THP-1 [29] was “Active” each time.

For the origin of these results see ChEMBL document CHEMBL3102701, “Polyandric acid A, a clerodane diterpenoid from the Australian medicinal plant Dodonaea polyandra, attenuates pro-inflammatory cytokine secretion in vitro and in vivo” (J Nat Prod, 2014).
